# Tests used:
# [1] = target: Serine-protein kinase ATM (Homo sapiens) (UniProt Q13315); assay: Inhibition of human recombinant ATM at 500 nM related to control ULK1
# How it was run: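 Panel of 327 recombinant human kinases, each assayed in vitro by radiometric activity assay in duplicate at a single inhibitor concentration per compound, chosen with reference to its ULK1 inhibition. Activity remaining was expressed as percent of vehicle control, and percent inhibition was calculated as 100 minus percent activity remaining.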
# [2] = target: T1, Dual specificity tyrosine-phosphorylation-regulated kinase 2 (Homo sapiens) (UniProt Q92630); assay: Inhibition of human recombinant DYRK2 at 500 nM in presence of ATP by radiometric assay relative to control
# T1 sequence (whole entry): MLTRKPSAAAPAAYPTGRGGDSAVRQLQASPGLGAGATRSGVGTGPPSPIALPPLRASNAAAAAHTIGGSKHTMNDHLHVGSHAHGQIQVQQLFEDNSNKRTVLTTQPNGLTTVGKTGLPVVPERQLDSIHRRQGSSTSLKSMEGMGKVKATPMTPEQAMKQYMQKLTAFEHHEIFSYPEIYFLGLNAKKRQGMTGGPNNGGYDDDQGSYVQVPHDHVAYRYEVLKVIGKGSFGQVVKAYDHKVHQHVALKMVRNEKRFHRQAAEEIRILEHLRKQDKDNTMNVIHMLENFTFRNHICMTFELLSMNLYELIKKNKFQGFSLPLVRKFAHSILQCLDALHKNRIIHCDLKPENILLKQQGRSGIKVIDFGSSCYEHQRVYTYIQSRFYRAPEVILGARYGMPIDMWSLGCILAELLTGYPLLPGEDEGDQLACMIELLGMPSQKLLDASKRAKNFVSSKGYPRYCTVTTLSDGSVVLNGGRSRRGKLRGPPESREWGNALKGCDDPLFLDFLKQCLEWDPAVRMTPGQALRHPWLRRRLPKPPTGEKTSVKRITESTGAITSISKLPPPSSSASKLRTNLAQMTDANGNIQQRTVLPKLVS
# [3] = target: Serine/threonine-protein kinase tousled-like 2 (Homo sapiens) (UniProt Q86UE8); assay: Inhibition of human recombinant TLK2 at 500 nM in presence of ATP by radiometric assay relative to control
# [4] = target: Mitogen-activated protein kinase 8 (Homo sapiens) (UniProt P45983); assay: Inhibition of human recombinant JNK1 at 500 nM related to control ULK1
# [5] = target: T2, Mitogen-activated protein kinase kinase kinase kinase 2 (Homo sapiens) (UniProt Q12851); assay: Inhibition of human recombinant GCK at 15 nM in presence of ATP by radiometric assay relative to control
# T2 sequence (whole entry): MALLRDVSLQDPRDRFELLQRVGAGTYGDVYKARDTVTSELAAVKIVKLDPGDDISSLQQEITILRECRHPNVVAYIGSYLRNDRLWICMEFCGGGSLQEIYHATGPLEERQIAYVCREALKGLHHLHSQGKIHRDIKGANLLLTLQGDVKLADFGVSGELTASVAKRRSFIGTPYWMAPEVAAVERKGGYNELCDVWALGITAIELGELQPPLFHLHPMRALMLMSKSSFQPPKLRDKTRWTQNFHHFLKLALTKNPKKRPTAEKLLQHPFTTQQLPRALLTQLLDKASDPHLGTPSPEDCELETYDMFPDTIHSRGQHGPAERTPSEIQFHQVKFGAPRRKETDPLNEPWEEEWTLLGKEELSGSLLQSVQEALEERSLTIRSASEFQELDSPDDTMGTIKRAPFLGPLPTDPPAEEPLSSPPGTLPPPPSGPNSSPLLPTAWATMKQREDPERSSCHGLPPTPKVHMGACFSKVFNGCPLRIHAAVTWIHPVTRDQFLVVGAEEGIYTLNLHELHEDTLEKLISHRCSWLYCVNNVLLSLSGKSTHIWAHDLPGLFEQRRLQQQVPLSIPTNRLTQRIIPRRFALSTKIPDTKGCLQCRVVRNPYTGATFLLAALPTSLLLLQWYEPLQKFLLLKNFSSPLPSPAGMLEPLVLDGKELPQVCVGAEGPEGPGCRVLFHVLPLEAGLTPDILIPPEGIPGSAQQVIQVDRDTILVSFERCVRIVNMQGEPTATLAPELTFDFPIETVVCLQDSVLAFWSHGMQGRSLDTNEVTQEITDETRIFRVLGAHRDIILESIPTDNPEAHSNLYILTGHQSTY
# [6] = target: Serine/threonine-protein kinase 33 (Homo sapiens) (UniProt Q9BYT3); assay: Inhibition of human recombinant STK33 at 15 nM in presence of ATP by radiometric assay relative to control
# [7] = target: T3, Interleukin-1 receptor-associated kinase 4 (Homo sapiens) (UniProt Q9NWZ3); assay: Inhibition of human recombinant IRAK4 at 15 nM related to control ULK1
# T3 sequence (whole entry): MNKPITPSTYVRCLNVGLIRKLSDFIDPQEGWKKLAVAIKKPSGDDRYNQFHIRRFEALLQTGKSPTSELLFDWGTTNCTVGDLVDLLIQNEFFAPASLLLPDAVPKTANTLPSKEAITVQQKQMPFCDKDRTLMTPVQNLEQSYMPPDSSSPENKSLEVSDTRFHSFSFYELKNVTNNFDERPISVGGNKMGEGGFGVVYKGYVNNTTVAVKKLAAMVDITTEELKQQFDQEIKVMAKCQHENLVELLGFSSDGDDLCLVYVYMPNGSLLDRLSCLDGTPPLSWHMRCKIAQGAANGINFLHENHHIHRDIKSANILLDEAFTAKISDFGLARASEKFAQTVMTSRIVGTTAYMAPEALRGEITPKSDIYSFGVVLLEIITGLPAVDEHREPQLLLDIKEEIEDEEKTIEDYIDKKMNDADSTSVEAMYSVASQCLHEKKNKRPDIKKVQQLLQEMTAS
# [8] = target: Homeodomain-interacting protein kinase 2 (Homo sapiens) (UniProt Q9H2X6); assay: Inhibition of human recombinant HIPK2 at 40 nM in presence of ATP by radiometric assay relative to control
# [9] = target: Dual specificity tyrosine-phosphorylation-regulated kinase 1A (Homo sapiens) (UniProt Q13627); assay: Inhibition of human recombinant DYRK1A at 40 nM in presence of ATP by radiometric assay relative to control
# Serine-protein kinase ATM (Homo sapiens), sequence (Q13315 whole entry): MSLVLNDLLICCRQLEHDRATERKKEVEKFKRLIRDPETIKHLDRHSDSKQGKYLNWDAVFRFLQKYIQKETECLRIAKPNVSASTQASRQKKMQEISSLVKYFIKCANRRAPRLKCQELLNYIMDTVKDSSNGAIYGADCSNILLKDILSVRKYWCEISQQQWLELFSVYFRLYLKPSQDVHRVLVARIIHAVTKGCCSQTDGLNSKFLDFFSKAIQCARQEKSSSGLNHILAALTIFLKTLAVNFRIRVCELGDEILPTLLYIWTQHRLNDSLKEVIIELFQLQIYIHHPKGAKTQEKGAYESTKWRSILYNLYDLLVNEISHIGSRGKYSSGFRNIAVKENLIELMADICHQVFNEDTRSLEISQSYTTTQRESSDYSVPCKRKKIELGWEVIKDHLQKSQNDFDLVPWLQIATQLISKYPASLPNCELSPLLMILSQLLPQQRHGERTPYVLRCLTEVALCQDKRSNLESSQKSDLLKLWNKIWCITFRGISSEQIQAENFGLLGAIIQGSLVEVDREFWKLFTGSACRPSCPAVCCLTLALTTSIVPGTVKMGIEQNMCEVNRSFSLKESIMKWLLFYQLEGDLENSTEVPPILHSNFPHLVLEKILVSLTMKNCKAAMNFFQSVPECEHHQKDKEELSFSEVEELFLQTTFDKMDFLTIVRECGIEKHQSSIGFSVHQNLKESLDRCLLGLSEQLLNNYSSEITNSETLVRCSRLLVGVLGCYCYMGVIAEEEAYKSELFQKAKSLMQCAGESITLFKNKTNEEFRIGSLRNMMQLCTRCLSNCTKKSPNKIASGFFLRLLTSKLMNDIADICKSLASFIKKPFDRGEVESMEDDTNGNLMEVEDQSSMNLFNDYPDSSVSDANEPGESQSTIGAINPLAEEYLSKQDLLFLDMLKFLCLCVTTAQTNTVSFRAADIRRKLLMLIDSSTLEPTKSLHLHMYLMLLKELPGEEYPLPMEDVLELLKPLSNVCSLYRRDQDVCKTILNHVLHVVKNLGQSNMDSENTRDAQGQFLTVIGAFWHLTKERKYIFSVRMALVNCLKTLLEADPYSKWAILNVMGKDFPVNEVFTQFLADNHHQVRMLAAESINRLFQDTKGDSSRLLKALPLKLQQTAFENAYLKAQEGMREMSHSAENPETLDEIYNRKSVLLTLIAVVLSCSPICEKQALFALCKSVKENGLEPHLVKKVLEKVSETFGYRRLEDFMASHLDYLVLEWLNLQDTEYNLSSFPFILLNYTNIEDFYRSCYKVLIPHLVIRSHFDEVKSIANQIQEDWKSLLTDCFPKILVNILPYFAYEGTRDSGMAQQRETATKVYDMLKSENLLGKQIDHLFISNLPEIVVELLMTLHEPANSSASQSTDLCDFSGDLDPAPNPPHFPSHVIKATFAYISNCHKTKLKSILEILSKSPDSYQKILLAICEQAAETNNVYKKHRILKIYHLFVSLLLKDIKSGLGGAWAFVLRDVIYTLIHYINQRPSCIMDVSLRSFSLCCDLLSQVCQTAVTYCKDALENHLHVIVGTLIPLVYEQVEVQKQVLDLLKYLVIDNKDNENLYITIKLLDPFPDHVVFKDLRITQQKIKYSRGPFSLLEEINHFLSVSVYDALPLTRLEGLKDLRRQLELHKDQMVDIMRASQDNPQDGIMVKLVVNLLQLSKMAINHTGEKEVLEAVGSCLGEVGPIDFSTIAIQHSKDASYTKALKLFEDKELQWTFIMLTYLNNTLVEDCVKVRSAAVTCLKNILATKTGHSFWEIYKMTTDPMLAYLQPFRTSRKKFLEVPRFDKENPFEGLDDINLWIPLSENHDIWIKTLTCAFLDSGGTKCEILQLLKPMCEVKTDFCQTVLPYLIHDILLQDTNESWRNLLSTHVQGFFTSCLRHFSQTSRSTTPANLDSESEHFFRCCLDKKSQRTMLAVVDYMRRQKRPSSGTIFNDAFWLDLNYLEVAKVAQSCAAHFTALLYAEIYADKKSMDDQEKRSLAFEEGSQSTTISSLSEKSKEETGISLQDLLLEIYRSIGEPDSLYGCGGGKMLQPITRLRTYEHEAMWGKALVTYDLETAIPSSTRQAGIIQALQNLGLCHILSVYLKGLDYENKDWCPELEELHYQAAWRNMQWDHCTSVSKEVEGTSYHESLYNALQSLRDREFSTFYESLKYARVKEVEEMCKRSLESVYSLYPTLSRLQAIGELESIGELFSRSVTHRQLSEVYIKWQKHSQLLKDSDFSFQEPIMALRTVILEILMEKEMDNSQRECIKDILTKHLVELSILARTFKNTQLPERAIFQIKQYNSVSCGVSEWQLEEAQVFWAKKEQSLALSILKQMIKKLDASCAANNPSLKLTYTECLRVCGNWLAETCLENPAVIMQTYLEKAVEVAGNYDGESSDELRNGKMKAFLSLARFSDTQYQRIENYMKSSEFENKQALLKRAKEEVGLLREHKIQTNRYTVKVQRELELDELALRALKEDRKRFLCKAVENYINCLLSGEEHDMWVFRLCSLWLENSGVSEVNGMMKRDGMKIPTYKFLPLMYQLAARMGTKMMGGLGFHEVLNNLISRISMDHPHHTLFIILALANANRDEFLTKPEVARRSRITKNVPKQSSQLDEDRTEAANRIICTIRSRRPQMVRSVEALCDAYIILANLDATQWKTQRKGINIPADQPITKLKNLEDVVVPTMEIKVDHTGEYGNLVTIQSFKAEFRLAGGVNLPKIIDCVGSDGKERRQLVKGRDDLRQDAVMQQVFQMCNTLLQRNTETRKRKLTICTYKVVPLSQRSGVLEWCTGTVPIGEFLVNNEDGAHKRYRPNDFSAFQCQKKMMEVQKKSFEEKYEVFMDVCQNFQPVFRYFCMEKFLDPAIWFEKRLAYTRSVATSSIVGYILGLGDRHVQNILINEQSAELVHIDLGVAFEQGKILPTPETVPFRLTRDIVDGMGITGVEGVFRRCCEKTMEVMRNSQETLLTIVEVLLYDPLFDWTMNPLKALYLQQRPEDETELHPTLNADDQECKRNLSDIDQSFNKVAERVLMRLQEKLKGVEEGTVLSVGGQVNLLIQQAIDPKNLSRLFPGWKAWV
# Serine/threonine-protein kinase tousled-like 2 (Homo sapiens), sequence (Q86UE8 whole entry, looked up): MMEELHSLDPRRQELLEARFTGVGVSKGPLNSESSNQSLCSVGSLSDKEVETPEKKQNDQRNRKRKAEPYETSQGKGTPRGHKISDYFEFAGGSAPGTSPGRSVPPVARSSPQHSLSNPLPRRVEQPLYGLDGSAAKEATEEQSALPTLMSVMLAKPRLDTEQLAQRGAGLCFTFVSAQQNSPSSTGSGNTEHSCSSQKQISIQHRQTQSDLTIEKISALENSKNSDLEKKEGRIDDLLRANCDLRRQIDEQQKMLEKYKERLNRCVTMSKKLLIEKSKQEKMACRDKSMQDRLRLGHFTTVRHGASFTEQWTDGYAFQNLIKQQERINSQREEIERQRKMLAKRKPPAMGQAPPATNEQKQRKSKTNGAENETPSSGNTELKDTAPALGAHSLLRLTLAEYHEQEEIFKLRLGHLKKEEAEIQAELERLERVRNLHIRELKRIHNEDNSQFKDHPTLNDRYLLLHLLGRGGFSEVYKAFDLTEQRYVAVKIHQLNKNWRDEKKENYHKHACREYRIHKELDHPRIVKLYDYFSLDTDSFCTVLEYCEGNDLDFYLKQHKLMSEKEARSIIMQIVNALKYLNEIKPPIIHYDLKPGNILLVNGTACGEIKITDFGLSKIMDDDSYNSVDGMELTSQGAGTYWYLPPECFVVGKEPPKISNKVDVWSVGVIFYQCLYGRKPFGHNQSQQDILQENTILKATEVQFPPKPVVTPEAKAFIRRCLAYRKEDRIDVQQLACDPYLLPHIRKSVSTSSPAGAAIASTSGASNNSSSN
# Mitogen-activated protein kinase 8 (Homo sapiens), sequence (P45983 whole entry): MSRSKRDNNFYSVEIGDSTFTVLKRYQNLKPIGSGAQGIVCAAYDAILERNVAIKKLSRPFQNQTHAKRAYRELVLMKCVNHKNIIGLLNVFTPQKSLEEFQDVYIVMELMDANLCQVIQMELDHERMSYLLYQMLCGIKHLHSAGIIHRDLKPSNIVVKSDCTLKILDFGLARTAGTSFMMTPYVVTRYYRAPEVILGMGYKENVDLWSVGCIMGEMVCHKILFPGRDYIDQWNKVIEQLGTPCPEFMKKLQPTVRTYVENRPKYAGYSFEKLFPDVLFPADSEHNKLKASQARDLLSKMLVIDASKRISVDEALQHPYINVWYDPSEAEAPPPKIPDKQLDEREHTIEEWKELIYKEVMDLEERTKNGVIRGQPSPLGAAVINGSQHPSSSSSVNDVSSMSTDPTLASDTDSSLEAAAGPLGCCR
# Serine/threonine-protein kinase 33 (Homo sapiens), sequence (Q9BYT3 whole entry, looked up): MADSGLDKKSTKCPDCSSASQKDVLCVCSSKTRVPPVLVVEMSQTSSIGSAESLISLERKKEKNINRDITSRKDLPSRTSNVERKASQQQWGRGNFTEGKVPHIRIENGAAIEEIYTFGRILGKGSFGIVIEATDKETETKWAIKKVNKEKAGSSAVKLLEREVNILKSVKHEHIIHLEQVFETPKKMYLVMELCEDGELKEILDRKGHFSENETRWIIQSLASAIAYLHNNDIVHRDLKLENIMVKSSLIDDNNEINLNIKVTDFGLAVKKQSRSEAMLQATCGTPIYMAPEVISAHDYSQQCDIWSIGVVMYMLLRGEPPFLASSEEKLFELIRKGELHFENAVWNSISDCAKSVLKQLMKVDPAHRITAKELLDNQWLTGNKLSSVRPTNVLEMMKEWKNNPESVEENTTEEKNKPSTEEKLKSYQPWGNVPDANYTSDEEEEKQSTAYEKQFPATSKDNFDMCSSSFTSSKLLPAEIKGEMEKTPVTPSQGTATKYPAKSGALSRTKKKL
smiles,measurement,setting,value
CNC(=O)c1ccccc1Oc1nc(Nc2cc(OC)c(OC)c(OC)c2)ncc1Br,fold change (FC),[1],0.03
same,inhibition,[2],0%
same,inhibition,[3],0%
same,fold change (FC),[4],0.01
CC(C)[C@H](NC(=O)c1cc(-c2cnn3cc(-c4ccc(OCCN5CCCCC5)cc4)cnc23)cs1)C(F)(F)F,inhibition,[5],34%
same,inhibition,[6],16%
same,fold change (FC),[7],0
O=C(N[C@@H](C1CC1)C(F)(F)F)c1cc(-c2cnn3cc(-c4ccc(F)cc4)cnc23)cs1,inhibition,[8],0%
same,inhibition,[9],43%

# Source: ChEMBL document CHEMBL5653631, “A Potent and Selective ULK1 Inhibitor Suppresses Autophagy and Sensitizes Cancer Cells to Nutrient Stress” (iScience, 2018)
